The results in this text go back to ChEMBL document CHEMBL4130569, “Structure Optimization of Aloperine Derivatives as HIV-1 Entry Inhibitors” (ACS Med Chem Lett, 2017).

What is called EC50 is the concentration giving half of the maximal effect. Broadly, the CC50 is the concentration at which the toxic effect on the cells reaches its halfway point.

The source made the active and inactive calls. The calls are words filed in the database; no cut-off is given here.

Data set [1] relates to Human immunodeficiency virus 1. Put plainly: Antiviral activity against HIV1 NL4-3 infected in human MT4 cells after 3 days by luciferase reporter gene assay. The format is functional, organism-based. The following applies: Human immunodeficiency virus 1, NL4-3, MT4, 72 h. On the technique in general: Reporter assays use an easily measured gene product as a stand-in for the process of interest.

The nature of data set [2]: Cytotoxicity in human MT4 cells assessed as reduction of cell viability incubated for 3 days by CytoTox-Glo cytotoxicity assay. The format is cell-based.
Data set [3] deals with Influenza A virus. Put plainly: Antiviral activity against Influenza A virus (A/Puerto Rico/8/1934(H1N1)) infected in MDCK cells assessed as inhibition of virus-induced cytopathic effect incubated for 48 hrs by Cell-titer-Glo assay. The format is functional, organism-based.
The nature of data set [4]: Cytotoxicity in MDCK cells assessed as reduction of cell viability incubated for 2 days by CytoTox-Glo cytotoxicity assay. The format is cell-based, Canis lupus familiaris. The following applies: dog.
Data set [5] can be described thus: Selectivity index, ratio of EC50 for antiviral activity against influenza A virus (A/Puerto Rico/8/1934(H1N1)) infected in MDCK cells to EC50 for antiviral activity against HIV1 NL4-3 infected in human MT4 cells.
A short description of data set [6]: Selectivity index, ratio of CC50 for human MT4 cells […] NL4-3 infected in human MT4 cells. The format is toxicity, cell-based. The following applies: MT4 cells and HIV1 NL4-3 infected MT4 cells, read-out: Ratio CC50/EC50.
Data set [7] has as its system Human immunodeficiency virus 1. Put plainly: Potency index, ratio of EC50 for aloperine to EC50 for test compound for antiviral activity against HIV1 NL4-3 infected in human MT4 cells after 3 days by luciferase reporter gene assay. It counts as functional.
In data set [8] the test system is Human immunodeficiency virus 1. Description: Inhibition of HIV1-mediated cellular entry in HIV1 NL4-3 VPR-GFP infected human TZM-bl cells incubated for 2 hrs by confocal microscopy. It counts as functional, organism-based. In outline: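 TZM-bl cells were infected with NL4-3/Vpr-GFP virus, with or without test compound at 1 µM, for 2 h. Nuclei were stained with DAPI 2 h post infection, and confocal microscopy imaged GFP. Cytosolic GFP dispersal marked entry; GFP puncta marked virus arrested at the cell or endosomal membrane. Uninfected DAPI-stained cells served as background.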

The target of data set [9] is Envelope glycoprotein gp160 (Human immunodeficiency virus 1) (UniProt Q6QLK5). Description: Induction of conformational changes in HIV1 NLDH120 envelope glycoprotein gp120 transfected in COS cells assessed as increase in gp120 binding of monoclonal antibody 17b at 10 uM after 48 hrs by FACS. The format is cell-based. In general terms: In flow cytometry, cells or beads pass a laser one at a time.
Envelope glycoprotein gp160 (Human immunodeficiency virus 1), sequence (Q6QLK5 1-814): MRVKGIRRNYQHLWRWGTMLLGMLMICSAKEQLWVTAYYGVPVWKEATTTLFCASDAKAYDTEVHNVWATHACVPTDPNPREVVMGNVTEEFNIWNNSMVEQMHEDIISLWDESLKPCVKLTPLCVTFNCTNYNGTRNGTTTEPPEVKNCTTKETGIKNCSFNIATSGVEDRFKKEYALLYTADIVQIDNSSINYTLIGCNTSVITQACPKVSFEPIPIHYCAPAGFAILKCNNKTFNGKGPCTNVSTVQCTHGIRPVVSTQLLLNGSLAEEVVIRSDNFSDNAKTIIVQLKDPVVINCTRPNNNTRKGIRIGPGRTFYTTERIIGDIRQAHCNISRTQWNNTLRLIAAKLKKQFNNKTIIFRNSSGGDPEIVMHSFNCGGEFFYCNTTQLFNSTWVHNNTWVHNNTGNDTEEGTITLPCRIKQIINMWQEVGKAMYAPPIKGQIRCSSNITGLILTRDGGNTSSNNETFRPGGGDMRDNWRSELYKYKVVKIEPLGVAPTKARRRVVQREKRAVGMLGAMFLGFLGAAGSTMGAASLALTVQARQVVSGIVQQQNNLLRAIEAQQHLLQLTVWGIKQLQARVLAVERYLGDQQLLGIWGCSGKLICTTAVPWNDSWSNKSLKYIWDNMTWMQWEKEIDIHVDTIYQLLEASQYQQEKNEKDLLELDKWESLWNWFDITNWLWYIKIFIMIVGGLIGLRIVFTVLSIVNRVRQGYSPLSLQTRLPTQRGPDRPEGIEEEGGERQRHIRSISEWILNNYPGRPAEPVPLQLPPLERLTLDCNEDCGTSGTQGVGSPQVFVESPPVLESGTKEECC

Turning to `O=C(NCCCCN1CCCC2=C[C@H]3C[C@H](CN4CCCC[C@H]34)[C@@H]21)C1CCC(C(F)(F)F)CC1` (some centres not stated), in data set [1], the EC50 was over 3 µM. The half-maximal cytotoxic concentration (CC50) at 72 h in [2] was over 40 µM.

As for `O=C(NCCCCN1CCCC2=C[C@H]3C[C@H](CN4CCCC[C@H]34)[C@@H]21)c1ccc(C(F)(F)F)c(F)c1`, the EC50 in data set [1] amounted to 2.22 µM. Further, in [2], the CC50 at 72 h was over 40 µM.

With `O=C(Cc1ccc(C(F)(F)F)cc1)NCCCCN1CCCC2=C[C@H]3C[C@H](CN4CCCC[C@H]34)[C@@H]21`, the EC50 is 0.81 µM in [1] and “Not Active” in data set [3] (mdck). In data set [2], the CC50 at 72 h is over 40 µM. Also, the CC50 at 48 h in [4] is over 80 µM.

The compound `O=C(NCCCCN1CCCC2=C[C@H]3C[C@H](CN4CCCC[C@H]34)[C@@H]21)c1ccc2c(c1)OCO2` gave an EC50 in [1] of over 3 µM. In addition, in data set [2], the CC50 at 72 h was over 40 µM.

For `O=C(NCCCCN1CCCC2=C[C@H]3C[C@H](CN4CCCC[C@H]34)[C@@H]21)C(=O)c1ccc(C(F)(F)F)cc1`, the values for the EC50 in data set [1] and in [3] (mdck) were 0.99 µM and “Not Active”, respectively. The CC50 at 72 h in data set [2] was over 40 µM. The CC50 at 48 h in data set [4] was over 80 µM.

As to `O=S(=O)(Cc1ccc(OC(F)(F)F)cc1)NCCCCN1CCCC2=C[C@H]3C[C@H](CN4CCCC[C@H]34)[C@@H]21`, the EC50 in [1] is over 3 µM. Also, in data set [2], the CC50 at 72 h came to 35.7 µM.

For `O=C(Cc1ccc2c(c1)OCO2)NCCCCN1CCCC2=C[C@H]3C[C@H](CN4CCCC[C@H]34)[C@@H]21`, in data set [1], the EC50 was over 3 µM. The CC50 at 72 h in data set [2] is over 40 µM.

`O=C(NCCCCN1CCCC2=C[C@H]3C[C@H](CN4CCCC[C@H]34)[C@@H]21)c1ccc(S(=O)(=O)F)cc1`: the CC50 at 72 h in data set [2] was found to be 38.5 µM.

Regarding `C1=C2CCCN[C@H]2[C@@H]2C[C@H]1[C@H]1CCCCN1C2`, the CC50 at 72 h in data set [2] was over 86 µM. In addition, the CC50 at 48 h in data set [4] is over 80 µM. In addition, the “Ratio EC50” value in [5] was 7.

In data set [1], `O=C(NCCCCN1CCCC2=C[C@H]3C[C@H](CN4CCCC[C@H]34)[C@@H]21)c1ccc(-c2ccsc2)cc1` showed an EC50 of 1.32 µM. The CC50 at 72 h in [2] amounted to 21.2 µM.

As to `O=C(Cc1ccc(OC(F)(F)F)cc1)NCCCCN1CCC[C@H]2C[C@H]3C[C@H](CN4CCCC[C@H]34)[C@@H]21`, in data set [1], the EC50 stood at 1.5 µM. Moreover, the CC50 at 72 h in [2] is over 40 µM.

For the compound `CS(=O)(=O)c1ccc(CC(=O)NCCCCN2CCCC3=C[C@H]4C[C@H](CN5CCCC[C@H]45)[C@@H]32)cc1`, in data set [1], the EC50 was over 3 µM. For the same compound, the CC50 at 72 h in data set [2] is over 40 µM.

Regarding `O=C(NCCCCN1CCCC2=C[C@H]3C[C@H](CN4CCCC[C@H]34)[C@@H]21)c1ccc(-c2cccs2)cc1`, in data set [1], the half-maximal effective concentration (EC50) was over 3 µM. Also, the CC50 at 72 h in [2] worked out at 16.2 µM.

Regarding `CC(C)(C)c1ccc(C(=O)NCCCCN2CCCC3=C[C@H]4C[C@H](CN5CCCC[C@H]45)[C@@H]32)cc1`, a half-maximal response in data set [1] (EC50) required 2.15 µM. Also, the CC50 at 72 h in data set [2] amounted to 12.9 µM.

In turn, `O=C(Cc1ccc(OC(F)(F)F)cc1)NCCCCN1CCC[C@@H]2C[C@H]3C[C@H](CN4CCCC[C@H]34)[C@@H]21` showed a half-maximal effective concentration (EC50) in data set [1] of 2.8 µM. Besides, the CC50 at 72 h in data set [2] is over 40 µM.

`O=C(Cc1ccc(S(=O)(=O)C(F)(F)F)cc1)NCCCCN1CCC[C@@H]2C[C@H]3C[C@H](CN4CCCC[C@H]34)[C@@H]21`: the EC50 in [1] was over 3 µM. Moreover, the CC50 at 72 h in [2] is over 40 µM.

In [1], `O=C(CC1CCC(F)(F)CC1)NCCCCN1CCCC2=C[C@H]3C[C@H](CN4CCCC[C@H]34)[C@@H]21` had an EC50 of 1.94 µM. For the same compound, in data set [2], the CC50 at 72 h is over 40 µM.

`O=C(NCCCCN1CCCC2=C[C@H]3C[C@H](CN4CCCC[C@H]34)[C@@H]21)c1ccc(C(=O)c2ccccc2)cc1`: the EC50 in data set [1] was 0.97 µM; in [3] (mdck), “Not Active”. Moreover, in [2], the CC50 at 72 h is over 40 µM. Further, the CC50 at 48 h in data set [4] is 31.6 µM.

`CC(C)(C)c1ccc(CC(=O)NCCCCN2CCCC3=C[C@H]4C[C@H](CN5CCCC[C@H]45)[C@@H]32)cc1` returned an EC50 in data set [1] of 2.09 µM. For the same compound, the CC50 at 72 h in data set [2] is over 40 µM.

Regarding `O=C(Cc1ccc(SC(F)(F)F)cc1)NCCCCN1CCCC2=C[C@H]3C[C@H](CN4CCCC[C@H]34)[C@@H]21`, the EC50 in data set [1] was 0.18 µM; in data set [3] (mdck) it was “Not Active”. The CC50 at 72 h in data set [2] turned out to be 23.8 µM. Besides, the CC50 at 48 h in data set [4] turned out to be 45.1 µM.

In the case of `O=C(Cc1ccc(Br)cc1)NCCCCN1CCCC2=C[C@H]3C[C@H](CN4CCCC[C@H]34)[C@@H]21`, the EC50 in data set [1] amounted to 1.32 µM. For the same compound, in data set [2], the CC50 at 72 h is over 40 µM.

Turning to `O=C(Cc1ccc([S+]([O-])C(F)(F)F)cc1)NCCCCN1CCCC2=C[C@H]3C[C@H](CN4CCCC[C@H]34)[C@@H]21` (some centres not stated), in data set [1], the 50% effective concentration (EC50) was 1.67 µM. In data set [2], the CC50 at 72 h is over 40 µM.

For `O=C(Cc1ccc(OC(F)(F)F)cc1)NCCCCN1CCCC2=C[C@H]3C[C@H](CN4CCCC[C@H]34)[C@@H]21`, the EC50 in data set [3] (Influenza A virus, A/Puerto Rico/8/1934(H1N1), MDCK, 48 h, read-out: EC50) is 18.9 µM. The CC50 at 48 h in [4] is over 80 µM.

Turning to `O=C(NCCCCN1CCCC2=C[C@H]3C[C@H](CN4CCCC[C@H]34)[C@@H]21)c1ccc(CNS(=O)(=O)C(F)(F)F)cc1`, the CC50 at 72 h in data set [2] is over 40 µM.

Take `O=S(=O)(NCCCCN1CCCC2=C[C@H]3C[C@H](CN4CCCC[C@H]34)[C@@H]21)c1ccc(OC(F)(F)F)cc1`: the EC50 in data set [1] was over 3 µM. Besides, the CC50 at 72 h in [2] was over 40 µM.

For `O=C(Cc1ccc(S(=O)(=O)C(F)(F)F)cc1)NCCCCN1CCCC2=C[C@H]3C[C@H](CN4CCCC[C@H]34)[C@@H]21`, the EC50 is 0.12 µM in data set [1] and “Not Active” in data set [3] (mdck). In data set [2], the CC50 at 72 h is 28.8 µM. For the same compound, the selectivity ratio in data set [6] turned out to be 240. Besides, the “Ratio EC50” value in [7] is given as 15. The CC50 at 48 h in data set [4] is over 80 µM. Further, in data set [8], the inhibition entry was “Active”. In addition, in data set [9], the result was Active.

`O=C(NCCCCN1CCCC2=C[C@H]3C[C@H](CN4CCCC[C@H]34)[C@@H]21)c1ccc(S(=O)(=O)C(F)(F)F)cc1`: the EC50 in data set [1] was 0.55 µM; in data set [3] (mdck) it was “Not Active”. The CC50 at 72 h in [2] is over 40 µM. In addition, in data set [4], the CC50 at 48 h was over 80 µM.

With `O=C(CCc1ccc(OC(F)(F)F)cc1)NCCCCN1CCCC2=C[C@H]3C[C@H](CN4CCCC[C@H]34)[C@@H]21`, the EC50 in data set [1] is over 3 µM. For the same compound, the CC50 at 72 h in data set [2] was over 40 µM.

In [1], `O=C(Cc1ccc(S(=O)(=O)C(F)(F)F)cc1)NCCCCN1CCC[C@H]2C[C@H]3C[C@H](CN4CCCC[C@H]34)[C@@H]21` showed an EC50 of over 3 µM. The CC50 at 72 h in data set [2] is over 40 µM.

`O=C(NCCCCN1CCCC2=C[C@H]3C[C@H](CN4CCCC[C@H]34)[C@@H]21)C1CCC(F)(F)CC1`: the midpoint of the response in data set [1], the EC50, lay at 2.44 µM. Also, the CC50 at 72 h in [2] is over 40 µM.

In data set [1], `O=C(Cc1ccc(S(=O)(=O)CC(F)(F)F)cc1)NCCCCN1CCCC2=C[C@H]3C[C@H](CN4CCCC[C@H]34)[C@@H]21` came in with an EC50 of over 3 µM. The CC50 at 72 h in [2] was over 40 µM.
